From publication PMC5218545 (Angewandte Chemie (International ed. in English), 2016)

How the values were obtained:
Type in all cases: biochemical
[1] = target: T1, recombinant purified enzyme 15-LOX-1 (Homo sapiens, UniProt P16050); assay: ABPP two-step labeling of recombinant purified 15-LOX-1; details: 10 min incubation with inhibitor, then 2 min with probe N144
T1 sequence (P16050 1-662): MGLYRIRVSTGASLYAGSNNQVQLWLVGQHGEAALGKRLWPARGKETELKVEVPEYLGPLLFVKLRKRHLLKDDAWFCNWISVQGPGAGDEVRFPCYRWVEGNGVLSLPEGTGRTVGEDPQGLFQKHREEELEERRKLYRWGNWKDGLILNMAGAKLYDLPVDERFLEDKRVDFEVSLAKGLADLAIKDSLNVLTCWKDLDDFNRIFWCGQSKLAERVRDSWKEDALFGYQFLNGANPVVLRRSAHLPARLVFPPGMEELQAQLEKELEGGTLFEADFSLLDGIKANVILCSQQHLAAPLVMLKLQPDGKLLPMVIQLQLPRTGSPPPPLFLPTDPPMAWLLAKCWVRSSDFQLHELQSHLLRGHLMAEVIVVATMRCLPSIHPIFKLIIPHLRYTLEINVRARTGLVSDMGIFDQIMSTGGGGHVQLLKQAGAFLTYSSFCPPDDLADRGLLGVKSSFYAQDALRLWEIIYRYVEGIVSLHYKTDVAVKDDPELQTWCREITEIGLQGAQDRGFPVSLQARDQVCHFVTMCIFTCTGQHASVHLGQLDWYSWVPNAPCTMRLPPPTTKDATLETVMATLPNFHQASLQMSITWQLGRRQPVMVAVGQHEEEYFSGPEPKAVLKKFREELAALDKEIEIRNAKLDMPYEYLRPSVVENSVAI
Summary of the method: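 Recombinant purified human 15-LOX-1 preincubated 10 min with a reversible 15-LOX-1 inhibitor or a 5-LOX inhibitor as control. Then 2 min with an alkene-tagged bis-alkyne probe. Biotinyl phenyl boronic acid was attached to the terminal alkene by oxidative Heck reaction. Equal enzyme amounts were run on Western blot and detected by HRP-streptavidin luminescence, alongside Coomassie staining and no-probe controls.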

[2] = target: T2, 15-LOX-1 in tissue lysates from different mice organs (Mus musculus, UniProt P39654); assay: Activity-based labeling in mouse tissue lysates; details: inhibitor 90 μM, three characteristic bands
T2 sequence (P39654 1-663): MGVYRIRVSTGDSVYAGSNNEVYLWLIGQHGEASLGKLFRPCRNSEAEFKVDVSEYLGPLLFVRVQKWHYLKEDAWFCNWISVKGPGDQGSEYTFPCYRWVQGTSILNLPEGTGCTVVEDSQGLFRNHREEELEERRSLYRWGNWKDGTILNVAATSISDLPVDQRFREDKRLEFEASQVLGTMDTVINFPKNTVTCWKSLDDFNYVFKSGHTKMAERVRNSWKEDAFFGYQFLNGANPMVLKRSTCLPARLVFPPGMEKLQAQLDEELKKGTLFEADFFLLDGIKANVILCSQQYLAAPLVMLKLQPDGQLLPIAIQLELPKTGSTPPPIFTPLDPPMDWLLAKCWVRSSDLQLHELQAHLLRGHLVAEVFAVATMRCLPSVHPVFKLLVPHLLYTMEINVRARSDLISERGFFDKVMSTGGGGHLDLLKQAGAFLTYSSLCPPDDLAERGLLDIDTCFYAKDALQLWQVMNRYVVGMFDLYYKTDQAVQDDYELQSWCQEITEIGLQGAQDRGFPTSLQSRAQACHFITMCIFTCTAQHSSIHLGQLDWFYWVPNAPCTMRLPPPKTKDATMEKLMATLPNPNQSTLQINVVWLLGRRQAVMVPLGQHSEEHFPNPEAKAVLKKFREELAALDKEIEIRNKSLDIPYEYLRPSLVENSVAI
Summary of the method: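 Mouse heart tissue lysate: endogenous enzyme preincubated with inhibitors at 90 μM, then labeled with an alkene-tagged bis-alkyne probe. The probe was biotinylated by oxidative Heck coupling with biotinyl phenyl boronic acid. Labeled proteins were detected on blot with HRP-conjugated streptavidin luminescence.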

[3] = target: T3, endogenous 15-LOX-1 in HeLa cell lysate (Homo sapiens, UniProt P16050); assay: Activity-based labeling in HeLa cell lysate; details: inhibitor 90 μM; bands also characterized by the 15-LOX-1 antibody
T3 sequence (P16050 1-662): T1 sequence (P16050 1-662)
Summary of the method: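 HeLa cell lysate: endogenous enzyme preincubated with inhibitors at 90 μM, then labeled with an alkene-tagged bis-alkyne probe. Biotinylation by oxidative Heck reaction with biotinyl phenyl boronic acid. Blots were first probed with 15-LOX antibody, then stripped and developed with HRP-conjugated streptavidin by on-blot luminescence. Included no-probe controls.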

| effect of inhibitor pre-incubation on N144 labeling of recombinant 15-LOX-1 [1] | effect of inhibitor on N144 labeling in mouse heart lysate [2] | effect of inhibitor on N144 labeling in HeLa cell lysates [3] | SMILES |
| --- | --- | --- | --- |
| labeling was clearly inhibited | reduced labeling | decrease of the labeling | c1ccc2c(c1)SCc1c-2[nH]c2ccccc12 [PD-146176] |
| did not affect the labeling | – | – | CC(c1cc2ccccc2s1)N(O)C(N)=O (stereo not shown) [Zileuton] |
